According to ChEMBL document CHEMBL3877308, “Design, synthesis and in vitro biological evaluation of oligopeptides targeting E. coli type I signal peptidase (LepB)” (Bioorg Med Chem, 2017):
pIC50: −log10 of the molar value. In brackets after ≈: the same amount, converted by molar mass.

How the values were obtained:
[1] = molecular target: Signal peptidase I (Escherichia coli K-12, UniProt P00803); test: Inhibition of full length Escherichia coli His6-tagged LepB expressed in Escherichia coli C43(DE3) using dabcyl-VEVGGTATAGAFSRPGLE-(EDANS) as substrate preincubated for 10 mins followed by substrate addition measured for 2 hrs by FRET assay
Signal peptidase I, sequence (P00803 whole entry): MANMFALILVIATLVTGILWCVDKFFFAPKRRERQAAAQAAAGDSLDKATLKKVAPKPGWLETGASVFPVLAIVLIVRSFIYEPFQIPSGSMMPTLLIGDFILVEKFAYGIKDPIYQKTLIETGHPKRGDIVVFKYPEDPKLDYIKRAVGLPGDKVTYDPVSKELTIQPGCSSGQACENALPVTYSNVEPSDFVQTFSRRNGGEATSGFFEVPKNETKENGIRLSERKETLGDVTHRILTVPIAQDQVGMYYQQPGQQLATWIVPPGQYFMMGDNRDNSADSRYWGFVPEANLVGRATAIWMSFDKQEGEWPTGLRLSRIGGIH
Method in brief: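 Enzyme extracted from the membrane fraction with 1% reduced Triton X-100 and purified by metal-chelation chromatography in 0.5% detergent. Enzyme (final ~50 nM) was pre-incubated with compound for 10 min at 22 °C. The linear rise in EDANS donor fluorescence (dabcyl acceptor) was then followed at 22 °C for 2 h. IC50 came from non-linear regression of sigmoidal rate-versus-concentration curves.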

[2] = molecular target: Signal peptidase I (Escherichia coli K-12) (UniProt P00803); test: Inhibition of full length Escherichia coli His6-tagged LepB expressed in Escherichia coli C43(DE3) assessed as residual activity at 2.5 uM using dabcyl-VEVGGTATAGAFSRPGLE-(EDANS) as substrate preincubated for 10 mins followed by substrate addition measured for 2 hrs by FRET assay relative to control
Signal peptidase I (Escherichia coli K-12), sequence (P00803 whole entry): as above
Method in brief: (§1)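 Enzyme came from the membrane fraction, extracted with 1% reduced Triton X-100 and purified by metal-chelation chromatography in 0.5% detergent. FRET pair was dabcyl acceptor and EDANS donor. EcLepB (final about 50 nM) was pre-incubated with compound 10 min at 22 °C. Reaction was then run with 8 µM substrate, following the linear fluorescence increase at 22 °C for 2 h.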

[3] = molecular target: Signal peptidase I (Escherichia coli K-12) (UniProt P00803); test: Inhibition of full length Escherichia coli His6-tagged LepB expressed in Escherichia coli C43(DE3) assessed as residual activity at 5 uM using dabcyl-VEVGGTATAGAFSRPGLE-(EDANS) as substrate preincubated for 10 mins followed by substrate addition measured for 2 hrs by FRET assay relative to control; method in brief: as §1
[4] = molecular target: Signal peptidase I (Escherichia coli K-12) (UniProt P00803); test: Inhibition of full length Escherichia coli His6-tagged LepB expressed in Escherichia coli C43(DE3) at 100 uM using dabcyl-VEVGGTATAGAFSRPGLE-(EDANS) as substrate preincubated for 10 mins followed by substrate addition measured for 2 hrs by FRET assay relative to control; method in brief: as §1
[5] = molecular target: Signal peptidase I (Escherichia coli K-12) (UniProt P00803); test: Inhibition of full length Escherichia coli His6-tagged LepB expressed in Escherichia coli C43(DE3) assessed as residual activity at 10 uM using dabcyl-VEVGGTATAGAFSRPGLE-(EDANS) as substrate preincubated for 10 mins followed by substrate addition measured for 2 hrs by FRET assay relative to control; method in brief: as §1
[6] = molecular target: Signal peptidase I (Escherichia coli K-12) (UniProt P00803); test: Inhibition of full length Escherichia coli His6-tagged LepB expressed in Escherichia coli C43(DE3) assessed as residual activity at 0.002 uM using dabcyl-VEVGGTATAGAFSRPGLE-(EDANS) as substrate preincubated for 10 mins followed by substrate addition measured for 2 hrs by FRET assay relative to control; method in brief: as §1
[7] = molecular target: Signal peptidase I (Escherichia coli K-12) (UniProt P00803); test: Inhibition of full length Escherichia coli His6-tagged LepB expressed in Escherichia coli C43(DE3) assessed as residual activity at 1.25 uM using dabcyl-VEVGGTATAGAFSRPGLE-(EDANS) as substrate preincubated for 10 mins followed by substrate addition measured for 2 hrs by FRET assay relative to control; method in brief: as §1
[8] = molecular target: Signal peptidase I (Escherichia coli K-12) (UniProt P00803); test: Inhibition of full length Escherichia coli His6-tagged LepB expressed in Escherichia coli C43(DE3) assessed as residual activity at 0.625 uM using dabcyl-VEVGGTATAGAFSRPGLE-(EDANS) as substrate preincubated for 10 mins followed by substrate addition measured for 2 hrs by FRET assay relative to control; method in brief: as §1
[9] = molecular target: Signal peptidase I (Escherichia coli K-12) (UniProt P00803); test: Inhibition of full length Escherichia coli His6-tagged LepB expressed in Escherichia coli C43(DE3) assessed as residual activity at 0.313 uM using dabcyl-VEVGGTATAGAFSRPGLE-(EDANS) as substrate preincubated for 10 mins followed by substrate addition measured for 2 hrs by FRET assay relative to control; method in brief: as §1
[10] = molecular target: Signal peptidase I (Escherichia coli K-12) (UniProt P00803); test: Inhibition of full length Escherichia coli His6-tagged LepB expressed in Escherichia coli C43(DE3) assessed as residual activity at 0.156 uM using dabcyl-VEVGGTATAGAFSRPGLE-(EDANS) as substrate preincubated for 10 mins followed by substrate addition measured for 2 hrs by FRET assay relative to control; method in brief: as §1
[11] = molecular target: Signal peptidase I (Escherichia coli K-12) (UniProt P00803); test: Inhibition of full length Escherichia coli His6-tagged LepB expressed in Escherichia coli C43(DE3) assessed as residual activity at 0.078 uM using dabcyl-VEVGGTATAGAFSRPGLE-(EDANS) as substrate preincubated for 10 mins followed by substrate addition measured for 2 hrs by FRET assay relative to control; method in brief: as §1
[12] = molecular target: Signal peptidase I (Escherichia coli K-12) (UniProt P00803); test: Inhibition of full length Escherichia coli His6-tagged LepB expressed in Escherichia coli C43(DE3) assessed as residual activity at 0.039 uM using dabcyl-VEVGGTATAGAFSRPGLE-(EDANS) as substrate preincubated for 10 mins followed by substrate addition measured for 2 hrs by FRET assay relative to control; method in brief: as §1
[13] = molecular target: Signal peptidase I (Escherichia coli K-12) (UniProt P00803); test: Inhibition of full length Escherichia coli His6-tagged LepB expressed in Escherichia coli C43(DE3) assessed as residual activity at 0.02 uM using dabcyl-VEVGGTATAGAFSRPGLE-(EDANS) as substrate preincubated for 10 mins followed by substrate addition measured for 2 hrs by FRET assay relative to control; method in brief: as §1
[14] = molecular target: Signal peptidase I (Escherichia coli K-12) (UniProt P00803); test: Inhibition of full length Escherichia coli His6-tagged LepB expressed in Escherichia coli C43(DE3) assessed as residual activity at 0.01 uM using dabcyl-VEVGGTATAGAFSRPGLE-(EDANS) as substrate preincubated for 10 mins followed by substrate addition measured for 2 hrs by FRET assay relative to control; method in brief: as §1
[15] = molecular target: Signal peptidase I (Escherichia coli K-12) (UniProt P00803); test: Inhibition of full length Escherichia coli His6-tagged LepB expressed in Escherichia coli C43(DE3) assessed as residual activity at 0.001 uM using dabcyl-VEVGGTATAGAFSRPGLE-(EDANS) as substrate preincubated for 10 mins followed by substrate addition measured for 2 hrs by FRET assay relative to control; method in brief: as §1
[16] = molecular target: Signal peptidase I (Escherichia coli K-12) (UniProt P00803); test: Inhibition of full length Escherichia coli His6-tagged LepB expressed in Escherichia coli C43(DE3) assessed as residual activity at 0.0005 uM using dabcyl-VEVGGTATAGAFSRPGLE-(EDANS) as substrate preincubated for 10 mins followed by substrate addition measured for 2 hrs by FRET assay relative to control; method in brief: as §1
[17] = molecular target: Signal peptidase I (Escherichia coli K-12) (UniProt P00803); test: Potency index, ratio of decanoyl-PTANA-CHO IC50 to compound IC50 for full length Escherichia coli His6-tagged LepB expressed in Escherichia coli C43(DE3)
[18] = test system: Escherichia coli; test: Antibacterial activity against wild type Escherichia coli ATCC 25922 after 16 to 20 hrs by broth microdilution assay; format: functional
Method in brief: (§2)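 MIC by broth microdilution in cation-adjusted Mueller-Hinton II medium, following EUCAST and CLSI guidelines; panel of Gram-negative strains plus S. aureus ATCC 29213.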

[19] = test system: Escherichia coli; test: Antibacterial activity against Escherichia coli CH3130 harboring tolC deletion mutant after 16 to 20 hrs by broth microdilution assay; format: functional
Method in brief: (§3)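 Broth microdilution MIC in cation-adjusted Mueller-Hinton II medium, following EUCAST and CLSI guidelines; tested on a panel of Gram-negative strains plus S. aureus ATCC 29213 (wild-type).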

[20] = test system: Escherichia coli; test: Antibacterial activity against Escherichia coli D22 harboring lpxC mutant after 16 to 20 hrs by broth microdilution assay; format: functional; method in brief: as §3
[21] = test system: Pseudomonas aeruginosa; test: Antibacterial activity against wild type Pseudomonas aeruginosa PAO1 after 16 to 20 hrs by broth microdilution assay; format: functional; method in brief: as §2
[22] = test system: Pseudomonas aeruginosa; test: Antibacterial activity against wild type Pseudomonas aeruginosa PAO750 harboring efflux defective mutant after 16 to 20 hrs by broth microdilution assay; format: functional; method in brief: as §3
[23] = test system: Klebsiella pneumoniae; test: Antibacterial activity against wild type Klebsiella pneumoniae […] after 16 to 20 hrs by broth microdilution assay; format: functional; method in brief: as §2
[24] = test system: Staphylococcus aureus; test: Antibacterial activity against wild type Staphylococcus aureus ATCC 29213 after 16 to 20 hrs by broth microdilution assay; format: functional; method in brief: as §2
[25] = test system: Acinetobacter baumannii; test: Antibacterial activity against wild type Acinetobacter baumannii ATCC 19606 after 16 to 20 hrs by broth microdilution assay; format: functional; method in brief: as §2
[26] = Cytotoxicity against human HepG2 cells assessed as reduction in cell viability after 72 hrs by fluorescein diacetate dye based fluorometric microculture assay; format: toxicity
Method in brief: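 FMCA on HepG2 cells read at 72 h. Survival index (%) is fluorescence in test wells as percent of control cultures, with blank values subtracted. IC50 was obtained by non-linear regression of log concentration-effect curves.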

[27] = Hemolytic activity against human RBC at 100 uM after 45 mins by spectrophotometric method relative to control; format: ADME, cell-based, Erythrocyte; details: red blood cells (RBC), read-out: Activity
Method in brief: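 Hemolysis was tested using red blood cells from heparinized human blood.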

CCCCCCCCCC(=O)N1CCC[C@H]1C(=O)N[C@H](C(=O)N[C@@H](C)C(=O)N[C@@H](CC(N)=O)C(=O)N[C@@H](C)B1O[C@@H]2C[C@@H]3C[C@@H](C3(C)C)[C@]2(C)O1)[C@H](C)O
pIC50 [1]: 7.32
Activity [2]: 17.2%
Activity [3]: 10.6%
inhibition [4]: > 50%
Activity [5]: 0.084%
Activity [6]: 81.9%
Activity [7]: 16.9%
Activity [8]: 18.1%
Activity [9]: 19.7%
Activity [10]: 29.6%
Activity [11]: 36.4%
Activity [12]: 47%
Activity [13]: 66.8%
Activity [14]: 84.2%
Activity [15]: 84.5%
Activity [16]: 82.6%
Ratio IC50 [17]: 25
MIC [18]: > 64 µg/mL
MIC [19]: > 64 µg/mL
MIC [20]: > 64 µg/mL
MIC [21]: > 64 µg/mL
MIC [22]: > 64 µg/mL
MIC [23]: > 64 µg/mL
MIC [24]: 32 µg/mL (≈ 42.1 µM)
MIC [25]: > 64 µg/mL
IC50 at 72 h [26]: 7.8 µM
hemolysis at 0.75 h, 100 µM [27]: 0.4%
